Here are results for two molecules from ChEMBL document CHEMBL5385869, “Novel 4-aminoquinolines: Synthesis, inhibition of the Mycobacterium tuberculosis enoyl-acyl carrier protein reductase, antitubercular activity, SAR, and preclinical evaluation” (Eur J Med Chem, 2023).

Data set [1] has as its target T1, Enoyl-[acyl-carrier-protein] reductase [NADH] (Mycobacterium tuberculosis) (UniProt P9WGR1).
T1 sequence (whole entry): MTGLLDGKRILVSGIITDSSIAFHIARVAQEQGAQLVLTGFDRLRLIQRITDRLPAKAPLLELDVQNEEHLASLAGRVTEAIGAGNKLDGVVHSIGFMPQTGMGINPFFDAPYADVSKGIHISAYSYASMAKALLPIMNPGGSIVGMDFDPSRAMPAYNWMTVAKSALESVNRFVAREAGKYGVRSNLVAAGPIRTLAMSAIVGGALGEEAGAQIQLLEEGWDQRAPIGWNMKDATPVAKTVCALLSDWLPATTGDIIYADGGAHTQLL
Description: Binding affinity to Mycobacterium tuberculosis InhA assessed as gibbs free energy change at 250 uM in presence of NADH by fluorescence spectroscopy. The method, boiled down: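 Titration of pre-formed MtInhA:NADH complex (2 mL of 3 μM enzyme with 20 μM NADH), adding microliter aliquots of 250 μM ligand stock with dilution kept ≤1%. Intrinsic fluorescence read at 295 nm excitation, 310–500 nm emission. Temperatures 15, 20, 25 and 30 °C. KD is fitted to a hyperbolic isotherm. ΔH°, ΔS° and ΔG° come from van't Hoff analysis of KD across temperatures.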

A short description of data set [2]: Cytotoxicity against human HepG2 cells assessed as reduction in cell viability incubated for 72 hrs by neutral red uptake assay. The class given is toxicity, cell-based. The method, boiled down:
(§1)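 Cells grown in DMEM with 10% FBS. HepG2 seeded at 4 × 10³ and Vero at 2 × 10³ cells/well, 24 h before dosing. Compounds at 1, 5 and 20 μM in 1% DMSO for 72 h at 37 °C, 5% CO2. MTT readout: 5 mg/mL reagent for 4 h, absorbance at 595 nm. Neutral red readout: 25 μg/mL dye for 3 h, then acid-ethanol desorb. Viability is expressed relative to 1% DMSO controls.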

Data set [3] is described as follows: Selectivity index, ratio of CC50 for human HepG2 cells by neutral red uptake assay to MIC for pan-sensitive Mycobacterium tuberculosis H37Rv ATCC 27294. Particulars: read-out: Selectivity Index. Type of data set: toxicity.
Data set [4] can be described thus: Cytotoxicity against African green monkey Vero cells assessed as reduction in cell viability incubated for 72 hrs by neutral red uptake assay. Type of data set: toxicity, cell-based. Particulars: chlorocebus sabaeus. The essentials:
as §1

Data set [5] in a line: Solubility of compound in 0.1 M HCl solution at pH 1.2 at 1 mg incubated for 4 hrs under shaking conditions by liquid chromotography. The class given is physicochemical. The method, boiled down:
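1 mg of compound was added to 1 mL of PBS pH 7.4 or 0.1 M HCl, in triplicate. Suspensions were vortexed 1 min, shaken 4 h at 25 °C, then centrifuged 13000 rpm for 15 min at 25 °C. Supernatant was quantified by reverse-phase UHPLC (UV 260–280 nm) against a single-point calibration of compound in DMSO.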

Data set [6] is described as follows: Selectivity index, ratio of CC50 for human HepG2 cells by MTT assay to MIC for pan-sensitive Mycobacterium tuberculosis H37Rv ATCC 27294. The class given is toxicity. Particulars: read-out: Selectivity Index.
The subject of data set [7] is Mycobacterium tuberculosis. As to the kind of experiment: Potency index, ratio of isoniazid MIC to test compound MIC for antibacterial activity against pan-sensitive Mycobacterium tuberculosis H37Rv ATCC 27294 measured after 7 days by resazurin dye based assay. The note with it: time 7 day. Type of data set: functional.
A short description of data set [8]: Permeability of compound at 10 uM measured after 5 hrs by PAMPA assay. Type of data set: ADME. Particulars: read-out: permeability. The essentials:
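PAMPA: compounds at 10 μM in 2% DMSO added to a pH 7.4 donor phase, 5 h at room temperature. Receptor-side concentration (pH 7.4) measured to derive permeation rate. Alprenolol is the analytical control.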

Data set [9] is described as follows: Chemical stability in 0.1 M NH4HCO3 solution at pH 9.1 assessed as parent compound remaining at 1 to 10 uM measured after 24 hrs by HPLC-EM/MS analysis. The note with it: dose 1-10 µM, read-out: Stability. The class given is physicochemical. The essentials:
(§2)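 Compounds at 1–10 μM incubated 24 h at 37 °C in three media: pH 1.2 (0.1 M HCl), pH 7.4 (PBS) and pH 9.1 (0.1 M NH4HCO3). Remaining parent compound quantified afterward.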

Data set [10] can be described thus: Cytotoxicity against human HepG2 cells assessed as reduction in cell viability incubated for 72 hrs by MTT assay. The class given is toxicity, cell-based. The essentials: as §1
The target in data set [11] is T1, Enoyl-[acyl-carrier-protein] reductase [NADH] (Mycobacterium tuberculosis). As to the kind of experiment: Time dependent inhibition of Mycobacterium tuberculosis InhA.
For data set [12], the target named is T2, Enoyl-[acyl-carrier-protein] reductase [NADH] (Mycobacterium tuberculosis, UniProt P9WGR1).
T2 sequence (P9WGR1 whole entry): T1 sequence (whole entry)
As to the kind of experiment: Noncompetitive inhibition of Mycobacterium tuberculosis InhA using DD-CoA as substrate assessed as inhibition constant for enzyme-substrate-inhibitor ternary complex in presence of varying concentrations of NADH by double reciprocal plot analysis.

Data set [13] deals with Escherichia coli. As to the kind of experiment: Antibacterial activity against Escherichia coli ATCC 25922 assessed as inhibition of bacterial growth at 20 uM by broth microdilution method. The class given is functional, organism-based. The method, boiled down:
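Broth microdilution in triplicate against a small bacterial panel, with compounds tested at 20 μM for growth inhibition.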

Data set [14] addresses T2, Enoyl-[acyl-carrier-protein] reductase [NADH]. As to the kind of experiment: Inhibition of Mycobacterium tuberculosis InhA-catalysed chemical reaction in presence of NADH measured for 1 min by UV/Visible spectrophotometry. The essentials:
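Recombinant MtInhA reaction at 25 °C in 100 mM Pipes pH 7.0, started by adding 2.2 μM enzyme and followed for 1 min. Substrate is DD-CoA, made from 2-trans-dodecenoic acid and CoA.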

For data set [15] the target is unchanged. As to the kind of experiment: Competitive inhibition of Mycobacterium tuberculosis InhA using varying concentrations of DD-CoA as substrate assessed as inhibition constant for enzyme-inhibitor binary complex in presence of NADH by Lineweaver-Burk plot analysis. The essentials: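 Steady-state kinetics with recombinant MtInhA in 100 mM Pipes pH 7.0 at 25 °C. NADH fixed at 60 μM, DD-CoA varied 15–135 μM, inhibitor at fixed-varied levels of 0.2–4 μM. Kis is fitted to the competitive inhibition equation.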

The nature of data set [16]: Chemical stability in 0.1 M HCl solution at pH 1.2 assessed as parent compound remaining at 1 to 10 uM measured after 24 hrs by HPLC-EM/MS analysis. The class given is physicochemical. Particulars: dose 1-10 µM, read-out: Stability. The method, boiled down:
as §2

Data set [17] in a line: Selectivity index, ratio of CC50 for African green monkey Vero cells by MTT assay to MIC for pan-sensitive Mycobacterium tuberculosis H37Rv ATCC 27294. The class given is toxicity, cell-based. Particulars: read-out: Selectivity Index.
The target of data set [18] is T1, Enoyl-[acyl-carrier-protein] reductase [NADH] (Mycobacterium tuberculosis). Description: Binding affinity to Mycobacterium tuberculosis InhA assessed as change in entropy at 250 uM in presence of NADH by fluorescence spectroscopy.
In data set [19] the test system is Mycobacterium tuberculosis. Description: Antibacterial activity against pan-sensitive Mycobacterium tuberculosis H37Rv ATCC 27294 measured after 7 days by resazurin dye based assay. Type of data set: functional. Particulars: H37Rv ATCC 27294, 168 h, time 7 day. The essentials: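 Resazurin reduction microplate assay (REMA) in Middlebrook 7H9 broth with 10% ADC and 5% DMSO. Compounds come from 2 mg/mL DMSO stocks and are 2-fold serially diluted, top concentration 0.08–40 μg/mL depending on solubility. MIC is the lowest concentration preventing the blue-to-pink colour change. Three independent experiments; the reported value is the modal or the highest value.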

Data set [20] in a line: Chemical stability in PBS at pH 7.4 assessed as parent compound remaining at 1 to 10 uM measured after 24 hrs by HPLC-EM/MS analysis. Particulars: dose 1-10 µM, read-out: Stability. Type of data set: physicochemical. The method, boiled down: as §2
In data set [21] the target is T2, Enoyl-[acyl-carrier-protein] reductase [NADH]. Description: Noncompetitive inhibition of Mycobacterium tuberculosis InhA using DD-CoA as substrate assessed as inhibition constant for enzyme-inhibitor binary complex in presence of varying concentrations of NADH by double reciprocal plot analysis.

Values after ≈ are worked out from the molar mass of the structure shown. Active and inactive are the calls of the source. The rule behind the calls is not given here.

As for `Cc1cc(Nc2ccc(N3CCCCC3)cc2)c2cc(Br)ccc2n1`, the deltaG in [1] was -8.3 kcal/mol. Also, the CC50 at 72 h in [2] is 18300 nM; in data set [4] it was 12200 nM; in data set [10], over 20000 nM. Besides, the selectivity ratio in data set [3] is 45.7; in data set [6], over 50; in data set [17], over 50. Also, the thermodynamic solubility at 4 h in data set [5] was over 2500 µM. Also, the Ratio in data set [7] is recorded as about 5.8. In [8], the Papp at 5 h, 10 µM is 3.16 ×10⁻⁶ cm/s. The remaining at 24 h, up to 10 µM was found to be 47% in data set [9], 94.6% in data set [16] and 100% in [20]. In addition, the TDI entry in data set [11] is “inactive”. The results for the Ki in data set [12], in data set [15] and in data set [21] were 150 nM, 140 nM and 140 nM, respectively. Further, in [13], the outcome was inactive. In data set [14], the IC50 worked out at 230 nM. Further, the deltaS in [18] was -33.4 cal/mol/K. Further, in data set [19], the MIC is 0.4 µM (≈ 0.159 µg/mL).

Turning to `Cc1cc(Nc2ccc(N3CCCCC3)cc2)c2cc(Cl)ccc2n1`, in data set [1], the deltaG is -8.3 kcal/mol. The CC50 at 72 h in data set [2] was 16400 nM; in data set [4] it was 11700 nM; in data set [10] it was over 20000 nM. Further, the selectivity ratio was 18.2 in data set [3], over 22.2 in [6] and 21.3 in data set [17]. In data set [5], this molecule returned a thermodynamic solubility at 4 h of over 2800 µM. Also, the Ratio in [7] is listed as about 2.6. The Papp at 5 h, 10 µM in data set [8] is 11.5 ×10⁻⁶ cm/s. For the same molecule, the results for the remaining at 24 h, up to 10 µM in data set [9], in [16] and in data set [20] were 24.7%, 98.6% and 100%, respectively. The TDI entry in [11] was “inactive”. Further, the Ki turned out to be 460 nM in [12], 1330 nM in [15] and 430 nM in data set [21]. The result in data set [13] was inactive. In addition, in [14], the IC50 is 1100 nM. The deltaS in [18] was -49.8 cal/mol/K. For the same molecule, in [19], inhibition of growth (MIC) required 0.9 µM (≈ 0.317 µg/mL).
